Reference: ChEMBL document CHEMBL1154162, “Synthesis and structure-activity relationships of 2-(1,4'-bipiperidin-1'-yl)thiazolopyridine as H3 receptor antagonists” (Bioorg Med Chem Lett, 2009)
Values belong to the compound of their own block, whether it stands above or below them.

Key:
[1] = biological target: Histamine H3 receptor (Homo sapiens, UniProt Q9Y5N1); assay: Displacement of [3H]N-alpha-methylhistamine from human recombinant histamine H3 receptor expressed in HEK293 cells; format: cell-based
[2] = biological target: hERG (KCNH2) (Homo sapiens, UniProt Q12809); assay: in vitro
[3] = test system: Mus musculus; assay: Ex vivo displacement of [3H]N-alpha-methylhistamine from histamine H3 receptor in ICR mouse at 10 mg/kg, po by receptor occupancy assay relative to control; format: functional
Outline: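 ICR mice dosed orally at 10 mg/kg. Cortex dissected 4 h after dosing and homogenized in ice-cold 50 mM Na2HPO4–KH2PO4 buffer pH 6.8, then frozen at −80 °C for at least 12 h. Protein measured by BCA. Incubation 30 min at room temperature, in quadruplicate. Stopped by filtration on PEI-presoaked GF/B plates and counted. Specific binding calculated as total minus nonspecific.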

[4] = biological target: Histamine H3 receptor (Mus musculus, UniProt P58406); assay: Displacement of [3H]N-alpha-methylhistamine from mouse brain histamine H3 receptor
[5] = Cmax in rat; format: ADME, organism-based; details: in vivo
Outline: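 Rats dosed orally at 10 mg/kg. Cmax taken from the plasma profile.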

[6] = Cmax in monkey; format: ADME, organism-based, Macaca mulatta; details: rhesus monkey, in vivo
Outline: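 Monkeys dosed orally at 3 mg/kg. Cmax taken from the plasma profile.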

[7] = AUC (0 to 24 hrs) in monkey at 3 mg/kg, po; format: ADME, organism-based, Macaca mulatta; design: time < 24 hr, dose 3 mg/kg, route oral; details: rhesus monkey, plasma
Outline: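 Monkeys dosed orally at 3 mg/kg. AUC calculated over 0–24 h.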

[8] = in vivo; details: rat, plasma, po, 10 mg/kg
[9] = test system: Mus musculus; assay: Ex vivo displacement of [3H]N-alpha-methylhistamine from histamine H3 receptor in ICR mouse at 10 mg/kg, po by receptor occupancy assay relative to control
[10] = in vivo; details: ICR, mouse, brain/plasma, po, 30 mg/kg
[11] = biological target: Histamine H3 receptor (Cavia porcellus, UniProt Q9JI35); assay: Antagonist activity at guinea pig jejunum histamine H3 receptor by electric field stimulation assay; format: functional, tissue-based; details: read-out: pA2 (converted)
Chain of Histamine H3 receptor (Cavia porcellus, UniProt Q9JI35) (Q9JI35 whole entry): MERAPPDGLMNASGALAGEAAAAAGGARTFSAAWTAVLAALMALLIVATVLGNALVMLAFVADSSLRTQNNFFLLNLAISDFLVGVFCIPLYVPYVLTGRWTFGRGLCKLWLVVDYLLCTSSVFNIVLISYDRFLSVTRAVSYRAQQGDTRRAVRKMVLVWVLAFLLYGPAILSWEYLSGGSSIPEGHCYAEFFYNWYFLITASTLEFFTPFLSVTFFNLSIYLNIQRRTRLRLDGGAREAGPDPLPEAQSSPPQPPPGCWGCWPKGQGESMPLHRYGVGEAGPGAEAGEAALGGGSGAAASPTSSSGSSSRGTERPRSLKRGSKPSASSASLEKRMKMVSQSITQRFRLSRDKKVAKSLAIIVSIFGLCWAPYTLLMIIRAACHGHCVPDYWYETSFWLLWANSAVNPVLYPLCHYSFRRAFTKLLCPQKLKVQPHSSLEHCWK

Chain of Histamine H3 receptor (Homo sapiens, UniProt Q9Y5N1) (Q9Y5N1 whole entry): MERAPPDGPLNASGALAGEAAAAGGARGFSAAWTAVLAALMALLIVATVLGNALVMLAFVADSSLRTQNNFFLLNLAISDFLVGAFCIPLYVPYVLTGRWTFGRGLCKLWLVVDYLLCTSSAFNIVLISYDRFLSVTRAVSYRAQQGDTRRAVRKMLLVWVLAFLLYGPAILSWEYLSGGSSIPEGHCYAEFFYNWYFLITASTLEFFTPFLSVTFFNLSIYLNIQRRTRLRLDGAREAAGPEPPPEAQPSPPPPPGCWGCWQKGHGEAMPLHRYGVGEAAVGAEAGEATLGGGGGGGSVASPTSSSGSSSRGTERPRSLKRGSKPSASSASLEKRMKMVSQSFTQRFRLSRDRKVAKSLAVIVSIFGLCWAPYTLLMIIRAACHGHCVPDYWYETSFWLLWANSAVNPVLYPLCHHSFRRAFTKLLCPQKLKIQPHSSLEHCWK
Chain of hERG (KCNH2) (Q12809 whole entry): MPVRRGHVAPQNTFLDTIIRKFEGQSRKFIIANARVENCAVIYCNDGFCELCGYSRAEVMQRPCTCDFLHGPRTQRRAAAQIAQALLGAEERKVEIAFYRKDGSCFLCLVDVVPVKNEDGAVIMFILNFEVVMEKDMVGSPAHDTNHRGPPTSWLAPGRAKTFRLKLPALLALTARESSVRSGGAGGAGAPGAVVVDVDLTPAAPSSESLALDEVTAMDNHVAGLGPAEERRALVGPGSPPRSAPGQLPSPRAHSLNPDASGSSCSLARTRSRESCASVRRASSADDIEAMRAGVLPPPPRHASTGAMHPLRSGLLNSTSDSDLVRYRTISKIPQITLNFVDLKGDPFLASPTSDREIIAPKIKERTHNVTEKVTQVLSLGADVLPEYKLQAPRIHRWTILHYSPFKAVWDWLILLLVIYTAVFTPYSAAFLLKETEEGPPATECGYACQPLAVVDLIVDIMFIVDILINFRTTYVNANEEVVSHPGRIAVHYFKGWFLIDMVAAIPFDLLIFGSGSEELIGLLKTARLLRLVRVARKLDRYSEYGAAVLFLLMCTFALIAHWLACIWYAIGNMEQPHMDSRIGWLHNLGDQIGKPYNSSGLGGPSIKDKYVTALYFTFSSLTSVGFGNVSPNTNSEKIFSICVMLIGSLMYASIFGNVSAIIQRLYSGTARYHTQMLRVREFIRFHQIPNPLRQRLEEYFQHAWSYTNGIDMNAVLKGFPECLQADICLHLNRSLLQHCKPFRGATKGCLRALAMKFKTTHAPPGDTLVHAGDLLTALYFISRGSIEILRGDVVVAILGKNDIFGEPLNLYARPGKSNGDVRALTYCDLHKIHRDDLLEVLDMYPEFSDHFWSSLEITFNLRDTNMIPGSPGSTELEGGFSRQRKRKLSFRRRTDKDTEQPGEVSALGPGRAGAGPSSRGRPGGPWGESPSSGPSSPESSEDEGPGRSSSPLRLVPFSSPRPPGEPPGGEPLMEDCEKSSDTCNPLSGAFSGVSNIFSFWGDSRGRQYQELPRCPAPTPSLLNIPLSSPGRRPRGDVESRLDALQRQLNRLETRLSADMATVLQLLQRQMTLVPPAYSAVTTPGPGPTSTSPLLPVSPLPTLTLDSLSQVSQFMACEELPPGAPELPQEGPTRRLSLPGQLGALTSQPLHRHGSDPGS
Chain of Histamine H3 receptor (Mus musculus, UniProt P58406) (P58406 whole entry): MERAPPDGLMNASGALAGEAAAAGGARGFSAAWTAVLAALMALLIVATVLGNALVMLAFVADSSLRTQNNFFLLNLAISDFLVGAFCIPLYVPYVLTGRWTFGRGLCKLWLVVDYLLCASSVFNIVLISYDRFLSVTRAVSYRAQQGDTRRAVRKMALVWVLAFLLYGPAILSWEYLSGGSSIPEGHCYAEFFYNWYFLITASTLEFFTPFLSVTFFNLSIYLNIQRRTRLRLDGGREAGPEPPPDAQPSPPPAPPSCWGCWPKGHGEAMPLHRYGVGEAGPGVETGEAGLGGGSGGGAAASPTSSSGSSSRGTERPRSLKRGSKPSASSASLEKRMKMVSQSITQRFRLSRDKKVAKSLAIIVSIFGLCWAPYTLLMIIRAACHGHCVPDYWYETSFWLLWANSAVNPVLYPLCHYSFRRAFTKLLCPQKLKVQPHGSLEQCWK

SMILES: Clc1ccc2nc(N3CCC(N4CCCCC4)CC3)sc2n1
Ki [1]: 1700 nM

SMILES: COc1cc(-c2cnc3nc(N4CCC(N5CCCCC5)CC4)sc3c2)ccn1
inhibition at 10 µM [2]: 98%

SMILES: COc1cccc(-c2cnc3nc(N4CCC(N5CCCCC5)CC4)sc3c2)c1
Ki [1]: 140 nM

SMILES: CC(=O)c1cccc(-c2cnc3nc(N4CCC(N5CCCCC5)CC4)sc3c2)c1
Ki [1]: 33 nM

SMILES: Nc1cnc(-c2cnc3nc(N4CCC(N5CCCCC5)CC4)sc3c2)cn1
inhibition at 10 µM [2]: 20%

SMILES: CC(=O)Nc1cnc2nc(N3CCC(N4CCCCC4)CC3)sc2c1
Ki [1]: 31 nM

SMILES: Fc1cc(-c2cc3sc(N4CCC(N5CCCCC5)CC4)nc3cn2)ccn1
inhibition at 10 µM [2]: 85%

SMILES: COc1cc(-c2cc3sc(N4CCC(N5CCCCC5)CC4)nc3cn2)ccn1
inhibition at 10 µM [2]: 91%

SMILES: Brc1cnc2nc(N3CCC(N4CCCCC4)CC3)sc2c1
Ki [1]: 141 nM

SMILES: Nc1ccc(-c2cnc3nc(N4CCC(N5CCCCC5)CC4)sc3c2)cn1
Activity [3]: 3%

SMILES: Clc1cc2sc(N3CCC(N4CCCCC4)CC3)nc2cn1
Activity [9]: 80% | inhibition at 10 µM [2]: 59% | Ki [4]: 75 nM | Kp at 96 h [10]: 4.52 | AUC(0-t) at 6 h [8]: 56 ng·h/mL

SMILES: c1ncc(-c2cnc3nc(N4CCC(N5CCCCC5)CC4)sc3c2)cn1
inhibition at 10 µM [2]: 30% | Activity [3]: 0% | Ki [4]: 66 nM

SMILES: CCCN1CCN(c2nc3cnccc3s2)CC1
Kb [11]: 56.2 nM

SMILES: Nc1cnc2nc(N3CCC(N4CCCCC4)CC3)sc2c1
Ki [1]: 79 nM

SMILES: Clc1cnc2nc(N3CCC(N4CCCCC4)CC3)sc2c1
Ki [1]: 125 nM

SMILES: Fc1ncccc1-c1cc2sc(N3CCC(N4CCCCC4)CC3)nc2cn1
inhibition at 10 µM [2]: 88%

SMILES: c1cnc2nc(N3CCC(N4CCCCC4)CC3)sc2c1
Ki [1]: 139 nM

SMILES: N#Cc1cnc2nc(N3CCC(N4CCCCC4)CC3)sc2c1
Ki [1]: 36 nM

Further lines, with some results ahead:

Ki [1]: 126 nM
SMILES: N#Cc1ccc(-c2cc3sc(N4CCC(N5CCCCC5)CC4)nc3cn2)cc1

Ki [1]: 53 nM
SMILES: CC(=O)Nc1cc2sc(N3CCC(N4CCCCC4)CC3)nc2cn1

Ki [4]: 20 nM
SMILES: CC(=O)Nc1ccc(-c2cnc3nc(N4CCC(N5CCCCC5)CC4)sc3c2)cn1
inhibition at 10 µM [2]: 20% | Activity [3]: 45%

Ki [1]: 80 nM
SMILES: CC(=O)c1cccc(-c2cc3sc(N4CCC(N5CCCCC5)CC4)nc3cn2)c1

Ki [1]: 128 nM
SMILES: c1cc2sc(N3CCC(N4CCCCC4)CC3)nc2cn1

Ki [1]: 230 nM
SMILES: COc1cccc(-c2cc3sc(N4CCC(N5CCCCC5)CC4)nc3cn2)c1

Ki [1]: 213 nM
SMILES: Oc1ccc(-c2cc3sc(N4CCC(N5CCCCC5)CC4)nc3cn2)cc1

Cmax [5]: 234 ng/mL | Cmax [6]: 33 ng/mL | AUC(0-t) at 24 h [7]: 624 ng·h/mL | Ki [4]: 89 nM | AUC(0-t) at 6 h [8]: 1070 ng·h/mL
SMILES: Fc1ccc(-c2cc3sc(N4CCC(N5CCCCC5)CC4)nc3cn2)cn1
Activity [3]: 95%

Ki [1]: 46 nM
SMILES: N#Cc1cc(-c2cc3sc(N4CCC(N5CCCCC5)CC4)nc3cn2)ccc1F

Ki [1]: 73 nM
SMILES: Nc1cc2sc(N3CCC(N4CCCCC4)CC3)nc2cn1

Ki [1]: 35 nM
SMILES: N#Cc1cc2sc(N3CCC(N4CCCCC4)CC3)nc2cn1

Ki [4]: 20 nM
SMILES: Oc1ccc(-c2cc3sc(N4CCC(N5CCCCC5)CC4)nc3cn2)cn1
Activity [3]: 1%

AUC(0-t) at 6 h [8]: 339 ng·h/mL
SMILES: N#Cc1cc(-c2cnc3nc(N4CCC(N5CCCCC5)CC4)sc3c2)ccc1F

Ki [1]: 59 nM
SMILES: Oc1ccc(-c2cnc3nc(N4CCC(N5CCCCC5)CC4)sc3c2)cc1
